Data as given in ChEMBL document CHEMBL4715720, “Synthetic strategy and antiviral evaluation of diamide containing heterocycles targeting dengue and yellow fever virus” (Eur J Med Chem, 2016).

Assays:
[1] = (§1) Selectivity index, ratio of CC50 for African green monkey Vero-B cells infected with Dengue virus serotype 2 assessed as inhibition of cell growth to EC50 for Dengue Virus serotype 2 infected in Vero-B cells assessed as inhibition of virus-induced cytopathogenic effect incubated for 7 days by methylene blue staining based visual analysis; type: toxicity; details: read-out: Ratio CC50/EC50
[2] = as §1, with “Yellow fever” for “Dengue”, “virus” for “virus serotype 2”, “Yellow fever virus” for “Dengue Virus serotype 2”; type: toxicity; details: read-out: Ratio CC50/EC50
[3] = Cytotoxicity against African green monkey Vero-B cells infected with Dengue virus serotype 2 assessed as inhibition of cell growth after 7 days by methylene blue staining based visual analysis; details: chlorocebus aethiops, time 7 day
Method in brief: (§2)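 Dengue virus serotype 2 was tested in green monkey kidney Vero-B cells from the ECACC line. EC50 is the concentration that inhibits virus-induced CPE by 50%. CC50 is the concentration that inhibits cell growth by 50%. Values were first obtained in μg/mL and then recalculated to μM.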

dengue virus type 2 = assay: Antiviral activity against Dengue virus serotype 2 infected in Vero-B cells assessed as inhibition of virus-induced cytopathogenic effect after 7 days by methylene blue staining based visual analysis; type: functional, organism-based; details: 168 h; method in brief: as §2
Yellow fever virus = assay: Antiviral activity against Yellow fever virus infected in Vero-B cells assessed as inhibition of virus-induced cytopathogenic effect after 7 days by methylene blue staining based visual analysis; type: functional, organism-based; details: 168 h
Method in brief: (§3)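 Yellow fever virus was tested in Vero-B cells of the ATCC CCL-81 line. EC50 is the concentration giving 50% inhibition of virus-induced CPE. CC50 is the concentration giving 50% inhibition of cell growth. The original μg/mL data were converted to μM.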

[4] = Cytotoxicity against African green monkey Vero-B cells infected with Yellow fever virus assessed as inhibition of cell growth after 7 days by methylene blue staining based visual analysis; details: chlorocebus aethiops, time 7 day; method in brief: as §3

| SMILES | selectivity ratio at 168 h [1] | selectivity ratio at 168 h [2] | other results |
| --- | --- | --- | --- |
| Cc1ccc(NC(=O)c2nccnc2C(=O)Nc2ccc(C)cc2-c2cccs2)cc1 | > 235 | – | – |
| Cc1ccc(NC(=O)c2nccnc2C(=O)Nc2ccc(F)cc2)c(-c2cccs2)c1 | – | 5 | – |
| O=C(NCc1ccccc1-c1ccsc1)c1ccccc1C(=O)Nc1ccc(F)cc1 | 17 | 53 | CC50 at 168 h [3]: 50 µM; EC50 (dengue virus type 2): 3 µM; EC50 (Yellow fever virus): 1.4 µM; CC50 at 168 h [4]: 75 µM |
| Cc1ccc(NC(=O)c2nccnc2C(=O)Nc2ccccc2-c2cc(C)n[nH]2)cc1 | – | > 34 | – |
| Cc1ccc(NC(=O)c2nccnc2C(=O)Nc2ccc(C)cc2-c2ccsc2)cc1 | > 29 | – | – |
| Cc1ccc(NC(=O)c2nccnc2C(=O)Nc2ccc(C)cc2-c2cc(C)n[nH]2)cc1 | > 235 | – | – |
| Cc1ccc(NC(=O)c2ccccc2C(=O)Nc2ccc(C)cc2-c2ccsc2)cc1 | 41 | – | – |
| Cc1ccc(NC(=O)c2ccccc2C(=O)Nc2ccc(F)cc2)c(-c2cc(C)n[nH]2)c1 | > 235 | – | – |
